Source: PMC3646584 (Journal of medicinal chemistry, 2013)

Tests used:
A549-T12 = experiment: Cell growth inhibition, drug-resistant cell line study; type: cell-based, human; conditions: for IC50: Homo sapiens; for resistance ratio: IC50 A549-T12 / IC50 A549
How it was run: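 Cells seeded at 8 × 10^3 per well and preincubated 18 h at 37 °C in humidified 5% CO2. Medium then replaced with fresh medium holding test compound at several concentrations (10 mM DMSO stocks; final DMSO ≤0.25%) for 72 h at 37 °C. Viability by MTT. […] Parental A549 grown in DMEM with 10% FBS.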

A549 = experiment: In vitro cell growth inhibition; type: cell-based; conditions: Homo sapiens
HeLa cells [1] = experiment: Mitochondrial membrane potential; type: cell-based, human; conditions: JC-1, 24 or 48 h
How it was run: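 HeLa cells exposed to the test compound at the stated concentrations for 24 or 48 h, with DMSO at no more than 0.25%, then stained with the lipophilic cationic dye JC-1 to monitor mitochondrial membrane potential. Values are the mean ± SEM of three independent experiments.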

[2] = test system: Jurkat, HT-29, and HeLa cells; experiment: Cell cycle analysis by flow cytometry; type: cell-based, human; conditions: for lowest concentration giving a rise in G2/M cells: 24 h treatment
How it was run: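 Cells were treated for 24 h with graded compound concentrations (HeLa: 5 × 10^5 exponentially growing cells). They were collected, fixed in ice-cold 70% ethanol, and treated with lysis buffer containing RNase A and 0.1% Triton X-100. After PI staining, DNA content was read by flow cytometry. Cell-cycle phase percentages came from DNA histogram analysis.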

HeLa cells [3] = experiment: ROS production; type: cell-based, human; conditions: HE or H2-DCFDA, 24 or 48 h
How it was run: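 After 24 or 48 h exposure to the test compound (DMSO at most 0.25%), cells were stained with hydroethidine (HE) or H2-DCFDA and ROS were read by flow cytometry. Results are the mean ± SEM from three independent experiments.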

[4] = Cytotoxicity for resting peripheral blood lymphocytes; type: cell-based; conditions: human
How it was run: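 Donor PBLs were separated on a Lymphoprep gradient, washed, and kept overnight in RPMI-1640 with 10% FBS. Nonadherent cells were resuspended at 5 × 10^5 cells/mL without PHA (resting) and exposed to graded compound for 72 h. Viability was read by MTT. IC50 is given as mean ± SEM from three separate experiments.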

HeLa cells [5] = experiment: Annexin-V/PI apoptosis assay; type: cell-based, human; conditions: 24 or 48 h, concentration- and time-dependent
HeLa cells [6] = experiment: Western blot analysis of cell cycle and apoptosis proteins; type: cell-based, human
How it was run: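 HeLa cells were treated for 24 or 48 h. They were washed twice in ice-cold PBS and lysed on ice for 30 min, and the lysates were cleared at 15000g, 4 °C, 10 min. Protein was measured by BCA, and 20 μg per lane was run on 7.5–15% SDS–PAGE, then blotted to PVDF and blocked overnight at 4 °C. Membranes were probed 2 h at room temperature for cyclin B, p-cdc2 Tyr15, PARP and Xiap, with peroxidase secondary for 60 min and ECL detection. They were stripped and reprobed for β-actin.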

[7] = test system: BNL 1ME A.7R.1 allografts; experiment: Syngeneic hepatocellular carcinoma allograft model; type: in vivo, Balb/c mice; conditions: 5 mg/kg ip daily for seven days
How it was run: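 Male Balb/c mice, 8 weeks old, received 10^7 syngeneic hepatocarcinoma cells in 200 μL sterile PBS subcutaneously in the dorsal region. At ~100 mm3, fifteen mice were randomised into three groups of five. Groups got vehicle (0.9% NaCl, 5% PEG 400, 0.5% Tween 80), test compound, or reference, each at 5 mg/kg ip daily for 7 days. Body weight was tracked as mean ± SEM; two-sided Student's t test.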

[8] = Cytotoxicity for PHA-stimulated peripheral blood lymphocytes; type: cell-based; conditions: human, PHA-stimulated (proliferating) peripheral blood lymphocytes
How it was run: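 PBLs from healthy donors were isolated on a Lymphoprep gradient, washed, and rested overnight at 1.0 × 10^6 cells/mL in RPMI-1640 with 10% FBS. Nonadherent cells were reseeded at 5 × 10^5 cells/mL in growth medium containing 2.5 μg/mL PHA. Graded compound was added and viability read by MTT after 72 h. IC50 is given as mean ± SEM of three separate experiments.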

[9] = test system: panel of seven human cancer cell lines; experiment: Antiproliferative activity across the panel of seven human cancer cell lines; type: cell-based; conditions: read-out: IC50 values across the cell line panel
How it was run: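 Jurkat, SEM and HL-60 cells were grown in RPMI-1640; MCF-7, A549, HeLa and HT-29 cells in DMEM; both with 10% FBS plus penicillin/streptomycin. 8 × 10^3 cells/well were held 18 h at 37 °C, 5% CO2, then given fresh medium with graded compound (DMSO ≤0.25%) for 72 h. Viability was read by MTT. […] Mean ± SE, ≥3 independent experiments.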

Compound: COC(=O)c1sc2ncccc2c1Nc1cc(OC)c(OC)c(OC)c1 [4l, Methyl 3-[(3,4,5-Trimethoxyphenyl)amino]thieno[2,3-b]pyridine-2-carboxylate]
- IC50 (A549-T12): 12.6 ± 2.9 nM
- resistance ratio (A549-T12): 1.5
- IC50 (A549): 8.5 ± 1.9 nM

Compound: COC(=O)c1sc2nc(C)ccc2c1Nc1cc(OC)c(OC)c(OC)c1 [4n, Methyl 6-Methyl-3-[(3,4,5-trimethoxyphenyl)amino]thieno[2,3-b]pyridine-2-carboxylate]
- proportion of cells with depolarized mitochondria (HeLa cells [1]): time- and concentration-dependent increase
- lowest concentration giving a rise in G2/M cells [2]: 20 nM
- ROS production vs control cells (HeLa cells [3]): induced the production of significant amounts of ROS
- IC50 at 72 h [4]: > 10000 nM
- annexin-V-positive cells vs control (HeLa cells [5]): accumulation of annexin-V-positive cells

Compound: COC(=O)c1sc2cc(OC)ccc2c1Nc1cc(OC)c(OC)c(OC)c1 [4i, Methyl 6-Methoxy-3-[(3,4,5-trimethoxyphenyl)amino]-1-benzo-[b]thiophene-2-carboxylate]
- proportion of cells with depolarized mitochondria (HeLa cells [1]): time- and concentration-dependent increase
- cyclin B expression (HeLa cells [6]; 10 or 100 nM, 24 or 48 h): no significant variations
- expression of phosphorylated cdc2 (Tyr15) (HeLa cells [6]; 10 or 100 nM, 24 or 48 h): dramatic decrease
- concentration at which PARP cleavage was detectable (HeLa cells [6]; 24 h): 10 nM
- Xiap expression (HeLa cells [6]; 24 h, even at 10 nM): almost eliminated
- caspase activation (HeLa cells [6]; Western blot, HeLa): induced proteolytic cleavage of caspase-9 and caspase-3
- cells arrested in G2/M ([2]; 24 h, at higher concentrations): more than 80%
- lowest concentration giving a rise in G2/M cells [2]: 20 nM
- ROS production vs control cells (HeLa cells [3]): induced the production of significant amounts of ROS
- body weight change during treatment [7]: only a small decrease in body weight
- IC50 at 72 h [8]: 2800 ± 1200 nM
- IC50 [9]: 0.28 to 10 nM
- IC50 at 72 h [4]: > 10000 nM
- annexin-V-positive cells vs control (HeLa cells [5]): accumulation of annexin-V-positive cells

Compound: CCOC(=O)c1sc2ncccc2c1Nc1cc(OC)c(OC)c(OC)c1 [4m, Ethyl 3-[(3,4,5-Trimethoxyphenyl)amino]thieno[2,3-b]pyridine-2-carboxylate]
- IC50 (A549-T12): 19.5 ± 2.3 nM
- resistance ratio (A549-T12): 1.2
- IC50 (A549): 16.2 ± 4.4 nM
